Our source for the Ki values is ChEMBL document CHEMBL4480375, “Synthesis and receptor binding of thiophene bioisosteres of potent GluN2B ligands with a benzo[7]annulene-scaffold” (Medchemcomm, 2019).

Experiment [1] deals with T1, Sigma intracellular receptor 2 (Rattus norvegicus, UniProt Q5U3Y7).
T1 sequence (Q5U3Y7 whole entry): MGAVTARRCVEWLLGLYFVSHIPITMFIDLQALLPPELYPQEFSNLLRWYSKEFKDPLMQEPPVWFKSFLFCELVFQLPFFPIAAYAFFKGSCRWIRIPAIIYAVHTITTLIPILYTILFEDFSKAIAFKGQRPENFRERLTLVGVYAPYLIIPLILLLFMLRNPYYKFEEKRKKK
In words: Displacement of [3H]di-o-tolylguanidine from sigma2 receptor in rat liver membranes measured after 120 mins by scintillation counting analysis. The format is cell membranes.

Experiment [2] deals with Sigma non-opioid intracellular receptor 1 (Cavia porcellus, UniProt Q60492). In words: Displacement of [3H]-(+)-pentazocine from sigma1 receptor in guinea pig brain cortex membranes measured after 120 mins by scintillation counting analysis. The experiment is classed as cell membranes.
Chain of Sigma non-opioid intracellular receptor 1 (Q60492 whole entry): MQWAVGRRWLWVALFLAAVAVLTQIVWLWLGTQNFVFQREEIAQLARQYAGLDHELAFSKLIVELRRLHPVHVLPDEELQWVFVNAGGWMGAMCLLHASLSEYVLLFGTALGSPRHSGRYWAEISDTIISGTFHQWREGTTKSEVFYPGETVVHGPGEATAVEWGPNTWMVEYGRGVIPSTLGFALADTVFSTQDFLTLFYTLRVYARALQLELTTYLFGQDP
Experiment [3] concerns the target T2, Glutamate receptor ionotropic, NMDA 2B (Homo sapiens, UniProt Q13224). As to the kind of experiment: Displacement of [3H]-ifenprodil from GluN2B (unknown origin) expressed in mouse L(tk) cells measured after 120 mins by scintillation counting analysis. (In general: Loss of bound radioactivity is the signal in a displacement assay; it reports binding, not function.)

Experiment [4] deals with Glutamate receptor ionotropic, NMDA 2B (Homo sapiens, UniProt Q05586+Q13224). In words: Displacement of [3H]-ifenprodil from GluN2B (unknown origin) expressed in L(tk) cells by radio ligand binding assay. The format is cell-based. In a few lines:
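Mouse L(tk-) cells stably carrying dexamethasone-inducible GluN1a/GluN2B (1:5) were induced for 24 h with 4 μM dexamethasone plus 4 μM ketamine, then sonicated to membranes (about 20 μg protein). […] Filtration and scintillation counting, in duplicate. Ki by Cheng–Prusoff (Kd 7.6 nM), mean ± SEM of n=3.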

Experiment [5] addresses T2, Glutamate receptor ionotropic, NMDA 2B. As to the kind of experiment: Inhibition of GluN2B (unknown origin).

T2 sequence (Q13224 whole entry): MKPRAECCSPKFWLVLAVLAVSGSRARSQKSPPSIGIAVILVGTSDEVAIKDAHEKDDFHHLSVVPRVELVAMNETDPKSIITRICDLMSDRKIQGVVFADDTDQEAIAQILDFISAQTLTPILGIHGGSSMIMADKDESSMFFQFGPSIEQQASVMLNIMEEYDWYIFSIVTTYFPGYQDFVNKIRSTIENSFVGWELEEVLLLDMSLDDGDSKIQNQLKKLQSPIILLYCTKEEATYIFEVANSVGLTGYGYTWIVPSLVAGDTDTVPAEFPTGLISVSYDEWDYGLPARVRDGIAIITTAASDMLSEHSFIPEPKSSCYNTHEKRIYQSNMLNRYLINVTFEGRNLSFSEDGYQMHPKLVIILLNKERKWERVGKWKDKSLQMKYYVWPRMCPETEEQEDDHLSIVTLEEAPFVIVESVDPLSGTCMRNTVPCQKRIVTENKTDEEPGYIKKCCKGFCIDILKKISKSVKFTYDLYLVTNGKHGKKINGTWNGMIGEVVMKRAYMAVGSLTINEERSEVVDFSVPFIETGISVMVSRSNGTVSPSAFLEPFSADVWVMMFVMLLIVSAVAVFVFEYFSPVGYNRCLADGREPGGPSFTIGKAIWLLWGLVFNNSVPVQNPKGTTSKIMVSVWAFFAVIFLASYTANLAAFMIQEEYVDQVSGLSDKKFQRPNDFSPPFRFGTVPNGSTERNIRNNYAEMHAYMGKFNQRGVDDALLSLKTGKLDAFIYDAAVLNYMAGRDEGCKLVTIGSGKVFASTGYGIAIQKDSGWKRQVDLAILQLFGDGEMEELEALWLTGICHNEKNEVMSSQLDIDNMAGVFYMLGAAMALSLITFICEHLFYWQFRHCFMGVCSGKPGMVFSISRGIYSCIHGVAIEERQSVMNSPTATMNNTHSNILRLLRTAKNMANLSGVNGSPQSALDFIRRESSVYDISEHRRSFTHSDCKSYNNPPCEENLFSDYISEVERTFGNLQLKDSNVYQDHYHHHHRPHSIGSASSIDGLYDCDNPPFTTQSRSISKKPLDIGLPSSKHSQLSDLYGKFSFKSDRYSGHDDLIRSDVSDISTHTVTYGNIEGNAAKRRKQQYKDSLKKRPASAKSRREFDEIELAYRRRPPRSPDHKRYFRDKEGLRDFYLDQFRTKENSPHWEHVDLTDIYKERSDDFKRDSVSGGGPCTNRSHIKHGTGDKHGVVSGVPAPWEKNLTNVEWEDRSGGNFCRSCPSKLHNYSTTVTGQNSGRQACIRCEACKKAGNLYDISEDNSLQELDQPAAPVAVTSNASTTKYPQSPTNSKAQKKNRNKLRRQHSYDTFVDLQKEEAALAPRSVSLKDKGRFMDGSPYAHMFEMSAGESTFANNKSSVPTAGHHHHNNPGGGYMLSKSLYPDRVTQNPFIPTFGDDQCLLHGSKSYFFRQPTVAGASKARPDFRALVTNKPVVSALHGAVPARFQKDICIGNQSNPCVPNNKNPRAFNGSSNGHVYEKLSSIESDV
Chain of Glutamate receptor ionotropic, NMDA 2B (Homo sapiens, UniProt Q05586+Q13224) (Q13224 whole entry, one chain of several): as the sequence (Q13224 whole entry) above

Regarding `OC1CC(NCc2ccccc2)CCc2sccc21` (mixture of isomers), the values for the inhibition constant (Ki) in experiment [1], in experiment [2] and in experiment [3] were 606 nM, 737 nM and 204 nM, respectively.
With `COc1ccc2c(c1)CC[C@H](NCCCc1ccccc1)C[C@@H]2O` (relative stereo), the results for the inhibitory constant (Ki) in experiment [1] and in experiment [2] were 9.2 nM and 132 nM, respectively.
In the case of `Nc1ccc2c(c1)CCC(NCc1ccccc1)CC2` (stereo unspecified), the inhibition constant Ki stood at 770 nM in experiment [1], 128 nM in experiment [4], 470 nM in experiment [2] and 128 nM in experiment [3].
As to `COc1ccc2c(c1)CC[C@H](NCCCc1ccccc1)C[C@H]2O` (relative stereo), the inhibitory constant (Ki) in experiment [1] was 1100 nM; in experiment [5], 48 nM; in experiment [2], 167 nM; in experiment [3], 48 nM.
Turning to `c1ccc(CNC2CCc3ccsc3CC2)cc1` (stereo unspecified), the results for the Ki in experiment [1], in experiment [2] and in experiment [3] were 50 nM, 79 nM and 26 nM, respectively.

A word on the Ki: it is a measure of affinity in units of concentration, obtained from inhibition or displacement. A high value points to a looser hold on the target.
